Laboratory results published in ChEMBL document CHEMBL1149388, “Synthesis and structure-activity relationships of 3-[(2-methyl-1,3-thiazol-4-yl)ethynyl]pyridine analogues as potent, noncompetitive metabotropic glutamate receptor subtype 5 antagonists; search for cocaine medications” (J Med Chem, 2006).
pIC50, pKi: −log10 of the molar value. The source made the active and inactive calls. The calls are words filed in the database; no cut-off is given here.

The compounds below were run against Metabotropic glutamate receptor 5 (Homo sapiens, UniProt P41594) (assay: Displacement of [3H]MPEP from cloned human mGluR5 transfected in HEK293-T cells).
Type: cell-based
Method in brief: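 HEK293-T cells transiently transfected with cloned mGluR5 cDNA. Binding used 3.0 nM [3H]-MPEP with varying unlabeled ligand in 50 mM Tris-Cl, 0.9% NaCl, pH 7.4, incubated 90 min at 20 °C. Membranes were harvested on PEI-pretreated GF/C filters and counted by scintillation to obtain Ki.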

Chain of Metabotropic glutamate receptor 5 (Homo sapiens, UniProt P41594) (P41594 whole entry): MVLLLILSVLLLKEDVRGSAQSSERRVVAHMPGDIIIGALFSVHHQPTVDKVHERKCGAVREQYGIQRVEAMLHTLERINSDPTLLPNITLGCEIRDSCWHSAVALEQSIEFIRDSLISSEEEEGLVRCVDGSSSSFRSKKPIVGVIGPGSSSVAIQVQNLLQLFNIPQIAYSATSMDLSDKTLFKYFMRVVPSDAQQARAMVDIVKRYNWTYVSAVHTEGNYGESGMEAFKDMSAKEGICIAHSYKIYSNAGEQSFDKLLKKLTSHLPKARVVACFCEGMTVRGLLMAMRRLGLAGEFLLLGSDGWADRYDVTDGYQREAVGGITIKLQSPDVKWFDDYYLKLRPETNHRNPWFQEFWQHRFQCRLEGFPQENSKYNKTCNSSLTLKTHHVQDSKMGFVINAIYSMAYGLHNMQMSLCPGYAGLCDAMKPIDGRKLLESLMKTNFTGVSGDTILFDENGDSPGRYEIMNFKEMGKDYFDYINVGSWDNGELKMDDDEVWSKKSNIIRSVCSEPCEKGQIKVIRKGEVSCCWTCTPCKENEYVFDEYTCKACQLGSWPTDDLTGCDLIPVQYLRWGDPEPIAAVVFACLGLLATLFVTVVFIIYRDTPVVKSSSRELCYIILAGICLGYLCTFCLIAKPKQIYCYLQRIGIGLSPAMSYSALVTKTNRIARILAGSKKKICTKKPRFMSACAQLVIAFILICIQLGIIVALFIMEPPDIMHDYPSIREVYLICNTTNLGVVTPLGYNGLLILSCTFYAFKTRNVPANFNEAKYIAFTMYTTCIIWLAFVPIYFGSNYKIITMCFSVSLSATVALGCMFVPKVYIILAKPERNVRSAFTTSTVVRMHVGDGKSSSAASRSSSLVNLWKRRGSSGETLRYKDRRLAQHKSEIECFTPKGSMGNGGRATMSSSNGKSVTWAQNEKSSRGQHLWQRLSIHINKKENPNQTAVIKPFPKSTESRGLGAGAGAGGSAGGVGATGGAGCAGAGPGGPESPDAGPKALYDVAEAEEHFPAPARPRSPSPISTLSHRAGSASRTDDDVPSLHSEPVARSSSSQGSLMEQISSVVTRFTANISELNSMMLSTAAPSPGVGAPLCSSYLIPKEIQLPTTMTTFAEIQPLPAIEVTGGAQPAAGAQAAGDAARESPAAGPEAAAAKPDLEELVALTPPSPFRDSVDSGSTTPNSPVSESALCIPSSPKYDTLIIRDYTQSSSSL

| Compound | pKi |
| --- | --- |
| C=Cc1cncc(C#Cc2csc(C)n2)c1 | 9.00 |
| Cc1nc(C#Cc2cccc(C#N)c2)cs1 | 9.43 |

What follows are compounds tested against Metabotropic glutamate receptor 5 (Rattus norvegicus, UniProt P31424) (assay: Displacement of [3H]MPEP from mGluR5 in rat brain membranes).
Type: cell membranes

Chain of Metabotropic glutamate receptor 5 (Rattus norvegicus, UniProt P31424) (P31424 whole entry): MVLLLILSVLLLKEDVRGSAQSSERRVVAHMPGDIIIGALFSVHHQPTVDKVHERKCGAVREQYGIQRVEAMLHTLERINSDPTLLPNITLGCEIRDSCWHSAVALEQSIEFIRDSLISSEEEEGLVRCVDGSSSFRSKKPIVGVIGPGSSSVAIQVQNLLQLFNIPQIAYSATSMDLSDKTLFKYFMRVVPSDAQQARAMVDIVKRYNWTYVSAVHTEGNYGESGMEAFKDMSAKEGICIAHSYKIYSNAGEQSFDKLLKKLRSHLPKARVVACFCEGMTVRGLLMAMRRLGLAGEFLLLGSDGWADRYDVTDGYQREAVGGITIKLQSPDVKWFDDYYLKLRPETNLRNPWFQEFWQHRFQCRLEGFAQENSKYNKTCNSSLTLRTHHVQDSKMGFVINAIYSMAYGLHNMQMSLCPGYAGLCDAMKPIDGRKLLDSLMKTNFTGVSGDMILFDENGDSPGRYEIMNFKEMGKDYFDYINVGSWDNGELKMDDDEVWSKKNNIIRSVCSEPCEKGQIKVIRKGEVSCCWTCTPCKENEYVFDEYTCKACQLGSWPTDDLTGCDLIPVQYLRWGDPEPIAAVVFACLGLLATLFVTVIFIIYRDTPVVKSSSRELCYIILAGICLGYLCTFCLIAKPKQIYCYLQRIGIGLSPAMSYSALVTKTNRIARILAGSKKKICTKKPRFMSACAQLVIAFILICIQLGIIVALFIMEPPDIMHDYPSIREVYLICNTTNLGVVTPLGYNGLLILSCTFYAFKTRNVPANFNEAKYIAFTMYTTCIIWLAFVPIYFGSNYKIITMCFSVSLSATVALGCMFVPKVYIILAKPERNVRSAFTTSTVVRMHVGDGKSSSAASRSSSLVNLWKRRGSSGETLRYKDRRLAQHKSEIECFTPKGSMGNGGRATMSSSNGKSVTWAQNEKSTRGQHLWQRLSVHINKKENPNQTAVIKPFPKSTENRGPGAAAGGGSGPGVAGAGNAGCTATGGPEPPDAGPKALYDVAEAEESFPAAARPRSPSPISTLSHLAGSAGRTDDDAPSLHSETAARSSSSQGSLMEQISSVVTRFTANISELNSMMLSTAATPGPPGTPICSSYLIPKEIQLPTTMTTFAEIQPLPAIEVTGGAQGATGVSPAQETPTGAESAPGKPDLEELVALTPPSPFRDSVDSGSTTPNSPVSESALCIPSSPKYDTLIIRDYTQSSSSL

| Compound | pKi |
| --- | --- |
| C=Cc1cncc(C#Cc2csc(C)n2)c1 | 9.15 |
| Cc1nc(C#Cc2cccc(C#N)c2)cs1 | 9.60 |

Species: Rattus norvegicus
Test: Ability to prevent reinstatement of cocaine-seeking behavior by environmental stimuli associated with cocaine availability in Wistar rat
Type: functional, organism-based
Method in brief: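 Adult male Wistar rats with jugular catheters trained to self-administer cocaine (0.25 mg/kg/infusion) under FR4 in daily 2 h sessions. Extinction continued until active-lever responding fell below 20% of baseline for 3 consecutive days. Cue-induced reinstatement was then tested 30 min after i.p. pretreatment with 5 or 10 mg/kg or vehicle (5% emulphor in saline). Active-lever responses were analysed by one-way ANOVA with Tukey tests.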

| Compound | Activity |
| --- | --- |
| Cc1nc(C#Cc2cccnc2)cs1 | Active |

Each compound was assayed against Metabotropic glutamate receptor 5 (Rattus norvegicus) (UniProt P31424) (assay: Activity in agonist-induced phosphoinositide hydrolysis in CHO cells expressing mGluR5a).
Chain of Metabotropic glutamate receptor 5 (Rattus norvegicus) (P31424 whole entry, looked up): as the sequence (P31424 whole entry) above

| Compound | pIC50 |
| --- | --- |
| Cc1nc(C#Cc2cccc(O)c2)cs1 | 6.18 |
| Cc1nc(C#Cc2cccc(F)c2)cs1 | 7.64 |
| Fc1cccc(C#Cc2csc(-c3cc(F)cc(F)c3)n2)c1 | < 5.00 |
| OCC#Cc1nc(C#Cc2cccc(F)c2)cs1 | < 5.00 |
| Cc1nc(C#Cc2cccc(C(N)=O)c2)cs1 | 6.00 |
| Cc1nc(C#Cc2ccccc2F)cs1 | 6.85 |
| Cc1nc(C#Cc2cc(F)cc(F)c2)cs1 | 7.60 |
| Cc1nc(C#Cc2ccc(F)cc2)cs1 | 5.53 |
| Cc1nc(C#Cc2cnccn2)cs1 | 5.74 |
| C#Cc1nc(C#Cc2cccc(F)c2)cs1 | 5.53 |
| C#Cc1cncc(C#Cc2csc(C)n2)c1 | 7.72 |
| C=Cc1cncc(C#Cc2csc(C)n2)c1 | 8.70 |
| Cc1nc(C#Cc2ccc3[nH]ccc3c2)cs1 | < 5.00 |
| Cc1nc(C#Cc2cccc(Cl)c2)cs1 | 6.89 |
| Cc1nc(C#Cc2ccc(-c3ccc(F)cc3)nc2)cs1 | 7.99 |
| Cc1nc(/C=C/c2cccnc2)cs1 | 5.51 |
| Cc1nc(C#Cc2cnc3ccccc3c2)cs1 | < 5.00 |
| Cc1nc(C#Cc2cccnc2Cl)cs1 | 7.34 |
| CCc1sc(C)nc1C#Cc1cccnc1 | 5.91 |

| Compound | pIC50 |
| --- | --- |
| Cc1nc(C#Cc2cncc(-c3ccc(F)cc3)c2)cs1 | 6.79 |
| O=C(Nc1nc(C#Cc2cccnc2)cs1)Nc1ccc(F)cc1F | < 5.00 |
| Cc1nc(C#Cc2cccc(C(F)(F)F)c2)cs1 | 6.38 |
| Cc1nc(C#Cc2cncc(Br)c2)cs1 | 7.22 |
| Cc1nc(C#Cc2cccc(OC(F)(F)F)c2)cs1 | 6.58 |
| COc1ccc(C#Cc2csc(C)n2)cn1 | 6.37 |
| COc1ccccc1C#Cc1csc(C)n1 | 7.44 |
| Cc1nc(C#Cc2cccnc2OS(C)(=O)=O)cs1 | < 5.00 |
| Fc1cccc(C#Cc2csc(Br)n2)c1 | 6.28 |
| COc1ncccc1C#Cc1csc(C)n1 | 6.64 |
| Cc1nc(C(=O)Nc2cccnc2)cs1 | < 5.00 |
| C#Cc1ccc(C#Cc2csc(C)n2)cn1 | 5.53 |
| Cc1nc(C#Cc2ccc(OS(C)(=O)=O)nc2)cs1 | 5.63 |
| Cc1nc(C#Cc2cccs2)cs1 | 6.32 |
| Cc1nc(C#Cc2cccnc2)c(-c2ccccc2)s1 | < 5.00 |
| Cc1nc(C#Cc2ccc3nccnc3c2)cs1 | < 5.00 |
| Cc1nc(C#Cc2cncnc2)cs1 | 6.02 |
| Cc1nc(C#Cc2ccc(F)cn2)cs1 | 5.96 |
| COc1ccc(-c2cncc(C#Cc3csc(C)n3)c2)cc1 | 6.65 |

| Compound | pIC50 |
| --- | --- |
| Cc1nc(C#Cc2ccc(Cl)nc2)cs1 | < 5.00 |
| Cc1nc(C#Cc2ccsc2)cs1 | 6.47 |
| Cc1nc(C#Cc2cncc(C#CCO)c2)cs1 | 7.16 |
| C#Cc1ncccc1C#Cc1csc(C)n1 | 6.72 |
| Cc1nc(C#Cc2cccc(C#N)c2)cs1 | 9.03 |
| Cc1nc(C#Cc2cccnc2)c(C)s1 | 6.16 |
| C(#Cc1csc(NCc2ccccc2)n1)c1cccnc1 | < 5.00 |
| Cc1nc(C#Cc2cccc(F)c2)co1 | < 5.00 |
| CC(=O)Nc1cccc(C#Cc2csc(C)n2)c1 | 5.69 |
| Cc1nc(C#Cc2cccnc2)co1 | < 5.00 |
| COC(=O)Nc1nc(C#Cc2cccnc2)cs1 | < 5.00 |
| Cc1nc(C#Cc2ccc(F)nc2)cs1 | 6.08 |
| CC(=O)Nc1nc(C#Cc2cccnc2)cs1 | 5.72 |
| COc1cccc(C#Cc2csc(C)n2)c1 | 7.31 |
| Nc1nc(C#Cc2cccnc2)cs1 | 6.10 |
| Cc1nc(C(=O)Nc2cccc(F)c2)cs1 | < 5.00 |
| Nc1nc(C#Cc2cccc(F)c2)cs1 | 7.10 |
| C=Cc1ccc(C#Cc2csc(C)n2)cn1 | < 5.00 |
